The target in data set [1] is Histone deacetylase 1 (Homo sapiens, UniProt Q13547). In words: Inhibition of full length human recombinant C-terminal FLAG/His-tagged HDAC1 (1 to 482 residues) expressed in sf21 cells preincubated with enzyme followed by fluorogenic Arg-His-Lys-Lys(Ac)-AMC substrate addition measured after 2 hrs by fluorescence assay.
Data set [2] has as its target T1, Protein deacetylase HDAC6 (Homo sapiens, UniProt Q9UBN7).
T1 sequence (Q9UBN7 whole entry): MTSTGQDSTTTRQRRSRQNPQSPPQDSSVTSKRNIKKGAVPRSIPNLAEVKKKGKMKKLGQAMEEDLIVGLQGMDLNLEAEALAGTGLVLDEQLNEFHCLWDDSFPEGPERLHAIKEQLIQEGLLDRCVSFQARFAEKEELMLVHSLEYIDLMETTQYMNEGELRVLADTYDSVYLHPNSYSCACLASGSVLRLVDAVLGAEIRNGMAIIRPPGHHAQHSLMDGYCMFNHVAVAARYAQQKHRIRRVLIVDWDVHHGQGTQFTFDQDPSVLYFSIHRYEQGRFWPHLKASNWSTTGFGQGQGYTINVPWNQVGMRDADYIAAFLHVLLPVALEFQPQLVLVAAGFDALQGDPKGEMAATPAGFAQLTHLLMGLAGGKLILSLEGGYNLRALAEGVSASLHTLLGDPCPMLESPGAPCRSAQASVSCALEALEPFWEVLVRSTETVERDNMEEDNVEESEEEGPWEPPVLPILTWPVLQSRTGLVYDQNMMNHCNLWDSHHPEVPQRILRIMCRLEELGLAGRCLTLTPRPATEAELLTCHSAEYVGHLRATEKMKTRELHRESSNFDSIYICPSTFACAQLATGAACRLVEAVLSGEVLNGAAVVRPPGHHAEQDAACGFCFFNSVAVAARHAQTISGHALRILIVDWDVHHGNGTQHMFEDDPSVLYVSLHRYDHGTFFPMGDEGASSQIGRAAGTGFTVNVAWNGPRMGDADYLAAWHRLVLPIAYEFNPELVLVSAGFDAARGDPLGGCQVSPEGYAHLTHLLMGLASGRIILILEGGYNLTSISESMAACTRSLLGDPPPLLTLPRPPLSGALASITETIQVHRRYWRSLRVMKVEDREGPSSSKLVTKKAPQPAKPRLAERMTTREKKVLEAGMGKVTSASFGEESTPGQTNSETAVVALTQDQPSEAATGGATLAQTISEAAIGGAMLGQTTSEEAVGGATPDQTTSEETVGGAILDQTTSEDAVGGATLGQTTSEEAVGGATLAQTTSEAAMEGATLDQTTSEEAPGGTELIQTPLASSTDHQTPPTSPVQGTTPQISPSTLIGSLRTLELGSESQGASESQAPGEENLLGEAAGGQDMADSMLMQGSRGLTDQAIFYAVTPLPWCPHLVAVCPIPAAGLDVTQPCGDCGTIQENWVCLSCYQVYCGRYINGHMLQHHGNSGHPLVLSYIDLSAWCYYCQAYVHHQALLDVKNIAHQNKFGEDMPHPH
Kind of data set: Inhibition of full length human recombinant N-terminal GST-tagged HDAC6 (1 to 1215 residues) expressed in sf9 cells preincubated with enzyme followed by fluorogenic Arg-His-Lys-Lys(Ac)-AMC substrate addition measured after 2 hrs by fluorescence assay.

For data set [3], the target named is T2, Tyrosine-protein kinase JAK2 (Homo sapiens, UniProt O60674). Kind of data set: Inhibition of JAK2 (unknown origin) preincubated for 20 mins followed by [33P]ATP addition measured after 120 mins by Hotspot assay.
Data set [4] in a line: Antiproliferative activity against human MDA-MB-231 cells after 72 hrs by MTT assay. In kind it is functional, cell-based. As to conditions: MDA-MB-231, 72 h.
Data set [5] in a line: Antiproliferative activity against human HCT116 cells after 72 hrs by MTT assay. The format is functional, cell-based. As to conditions: HCT-116, 72 h. In short, it runs like this: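 MTT viability after 72 h exposure. Cells seeded at 2500/well and left 24 h before compound addition; DMSO at 0.5% v/v final. MTT added in FBS-free medium for 3 h at 37 °C, formazan dissolved in DMSO, absorbance read at 570 nm. IC50 from a sigmoidal fit of % viability vs log concentration; triplicates on separate occasions using two different stock solutions.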

Data set [6] in a line: Antiproliferative activity against human PC3 cells after 72 hrs by MTT assay. As to conditions: PC-3, 72 h. In kind it is functional, cell-based.
The nature of data set [7]: Antiproliferative activity against human MCF7 cells after 72 hrs by MTT assay. The settings on record: MCF7, 72 h. The format is functional, cell-based.
The nature of data set [8]: Antiproliferative activity against human HL60 cells. In kind it is functional, cell-based. As to conditions: HL-60.
Data set [9] in a line: cells. The format is functional, cell-based. As to conditions: Homo sapiens, HEL 92.1.7, 36 h.
Data set [10] is described as follows: Antiproliferative activity against human Jurkat cells. The format is functional, cell-based.
Data set [11] in a line: Antiproliferative activity against mouse TAMH cells after 24 hrs by CellTiter-Glo assay. In kind it is ADME, cell-based.
A short description of data set [12]: Therapeutic index, ratio of IC50 for mouse TAMH cells to IC50 for human cancer cells. As to conditions: cancer cell lines.
The nature of data set [13]: Half life in rat liver microsomes at 3 uM preincubated for 5 mins followed by NADPH addition by LC-MS/MS analysis. In kind it is ADME. The method in brief:
(§1)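 Male and female rat liver microsomes (0.3 mg protein/mL final) with compound at 3 μM final in 0.1 M phosphate buffer pH 7.4. Preincubated 5 min at 37 °C, then started with NADPH (1 mM final). Sampled at 0, 5, 10, 15, 30 and 45 min and quenched with cold acetonitrile containing internal standard. Read by LC-MS/MS; run in triplicate; midazolam (3 μM) as positive control.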

Data set [14] is described as follows: Apparent intrinsic clearance in rat liver microsomes at 3 uM preincubated for 5 mins followed by NADPH addition measured after 45 mins by LC-MS/MS analysis. In kind it is ADME. The settings on record: read-out: CLH(app). The method in brief:
as §1

Data set [15] can be described thus: Antiproliferative activity against human HCT116 cells after 48 hrs by CellTiter-Glo assay. The format is functional, cell-based. The settings on record: HCT-116, 48 h.
Data set [16] is described as follows: Antiproliferative activity against human PC3 cells after 48 hrs by CellTiter-Glo assay. In kind it is functional, cell-based. The settings on record: PC-3, 48 h.
A short description of data set [17]: Antiproliferative activity against human MCF7 cells after 48 hrs by CellTiter-Glo assay. In kind it is functional, cell-based. The settings on record: MCF7, 48 h.
Data set [18] is described as follows: Antiproliferative activity against HEL 92.1.7 cells harboring JAK2 V617F mutant after 48 hrs by CellTiter-Glo assay. The format is functional, cell-based. The settings on record: Homo sapiens, HEL 92.1.7, 48 h.
Data set [19] can be described thus: Antiproliferative activity against human Jurkat cells after 48 hrs by CellTiter-Glo assay. In kind it is functional, cell-based.
Data set [20] in a line: Antiproliferative activity against human KMS-12-BM cells after 48 hrs by CellTiter-Glo assay. In kind it is functional, cell-based.
A short description of data set [21]: Antiproliferative activity against human OPM2 cells after 48 hrs by CellTiter-Glo assay. The format is functional, cell-based. As to conditions: OPM-2, 48 h. The method in brief:
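OPM2 grown in RPMI 1640 with 10% FBS and penicillin/streptomycin at 37 °C, 5% CO2. Treated at 25,000 cells/well in triplicate for 48 h. Viability read by CellTiter-Glo luminescence. IC50 taken from a sigmoidal fit of % viability vs log concentration.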

The nature of data set [22]: Antiproliferative activity against human KG1 cells after 48 hrs by CellTiter-Glo assay. The settings on record: KG-1, 48 h. In kind it is functional, cell-based.
The nature of data set [23]: Antiproliferative activity against human MOLM14 cells harboring FLT3-ITD mutant after 48 hrs by CellTiter-Glo assay. The settings on record: MOLM-14, 48 h. The format is functional, cell-based.
Data set [24] in a line: Antiproliferative activity against human NKYS cells after 48 hrs by CellTiter-Glo assay. The format is functional, cell-based.
Data set [25] is described as follows: Antiproliferative activity against human KHYG cells after 48 hrs by CellTiter-Glo assay. The format is functional, cell-based.
For data set [26], the target named is T2, Tyrosine-protein kinase JAK2. Kind of data set: Inhibition of JAK2 in IL-6-stimulated human KMS-12-BM cells assessed as suppression of STAT3 phosphorylation at TY705 residue at 2 uM pretreated for 3 hrs followed by IL-6 stimulation by immunoblot method. The method in brief: (§2)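 KMS-12-BM or MOLM-14 cells pretreated with compound for 3 h, then stimulated with IL-6 (10 ng/mL) for 15 min. Lysates immunoblotted for p-STAT3 (Y705) and re-probed for total STAT3. Reference JAK2 inhibitor used at 2 μM in KMS-12-BM and 0.1 μM in MOLM-14.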

For data set [27] the target is unchanged. Kind of data set: Inhibition of JAK2 in IL-6-stimulated human MOLM14 cells assessed as suppression of STAT3 phosphorylation at TY705 residue at 0.1 uM pretreated for 3 hrs followed by IL-6 stimulation by immunoblot method. In kind it is cell-based. As to conditions: MOLM-14. In short, it runs like this:
as §2

Data set [28] has as its system Tyrosine-protein kinase JAK2 (Homo sapiens), O60674 [V617F]. Kind of data set: Induction of JAK2 V617F mutant phosphorylation at Y1007/8 residues in HEL 92.1.7 cells after 1 hr by immunoblot method. The format is cell-based. In short, it runs like this: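 HEL92.1.7 cells seeded at 5x10^5/mL and treated 1 h at 0, 0.1, 0.5 and 1 μM. Lysed in RIPA with phosphatase/protease inhibitors, run on 10% SDS-PAGE and blotted to PVDF. Probed for acetyl-tubulin, acetyl-H3 (Lys9/Lys14), p-JAK2 (Y1007/1008) and p-STAT5 (Tyr694); membranes re-probed for tubulin, H3, JAK2 and STAT5. Quantified by densitometry.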

In data set [29] the target is T3, Protein deacetylase HDAC6 (Homo sapiens) (UniProt Q9UBN7).
T3 sequence (whole entry): T1 sequence (Q9UBN7 whole entry)
Kind of data set: Inhibition of full length human recombinant N-terminal GST-tagged HDAC6 (1 to 1215 residues) expressed in sf9 cells at 10 uM preincubated with enzyme followed by fluorogenic Arg-His-Lys-Lys(Ac)-AMC substrate addition measured after 2 hrs by fluorescence assay relative to control.

Data set [30] has as its system MOLM-14. In words: Induction of apoptosis in human MOLM14 cells assessed as live cells at 1 uM after 48 hrs by Annexin-V FITC/propidium iodide staining based flow cytometry (reference value: 94 to 94.1%). In kind it is functional. In short, it runs like this: (§3)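 MOLM-14 cells treated 48 h at the stated concentrations; doxorubicin as positive control. Stained with Annexin V-FITC and propidium iodide and analysed by flow cytometry (at least 10,000 events). Gated quadrants: Annexin V−/PI− viable, Annexin V+/PI− early apoptotic, Annexin V+/PI+ late apoptotic.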

The test system of data set [31] is MOLM-14. In words: Induction of apoptosis in human MOLM14 cells assessed as early apoptotic cells at 1 uM after 48 hrs by Annexin-V FITC/propidium iodide staining based flow cytometry (reference value: 3.6 to 3.7%). In kind it is functional. In short, it runs like this: as §3
Data set [32] concerns MOLM-14. In words: Induction of apoptosis in human MOLM14 cells assessed as late apoptotic cells at 1 uM after 48 hrs by Annexin-V FITC/propidium iodide staining based flow cytometry (reference value: 2.1 to 2.2%). In kind it is functional. In short, it runs like this: as §3
Data set [33] relates to MOLM-14. Kind of data set: Induction of apoptosis in human MOLM14 cells assessed as necrotic cells at 1 uM after 48 hrs by Annexin-V FITC/propidium iodide staining based flow cytometry (reference value: 0.1%). In kind it is functional. In short, it runs like this: as §3

Calls of active or inactive are those of the source. No cut-off for these calls is given here.

The source of these data is ChEMBL document CHEMBL3877241 (J Med Chem, 2016).

T2 sequence (O60674 whole entry): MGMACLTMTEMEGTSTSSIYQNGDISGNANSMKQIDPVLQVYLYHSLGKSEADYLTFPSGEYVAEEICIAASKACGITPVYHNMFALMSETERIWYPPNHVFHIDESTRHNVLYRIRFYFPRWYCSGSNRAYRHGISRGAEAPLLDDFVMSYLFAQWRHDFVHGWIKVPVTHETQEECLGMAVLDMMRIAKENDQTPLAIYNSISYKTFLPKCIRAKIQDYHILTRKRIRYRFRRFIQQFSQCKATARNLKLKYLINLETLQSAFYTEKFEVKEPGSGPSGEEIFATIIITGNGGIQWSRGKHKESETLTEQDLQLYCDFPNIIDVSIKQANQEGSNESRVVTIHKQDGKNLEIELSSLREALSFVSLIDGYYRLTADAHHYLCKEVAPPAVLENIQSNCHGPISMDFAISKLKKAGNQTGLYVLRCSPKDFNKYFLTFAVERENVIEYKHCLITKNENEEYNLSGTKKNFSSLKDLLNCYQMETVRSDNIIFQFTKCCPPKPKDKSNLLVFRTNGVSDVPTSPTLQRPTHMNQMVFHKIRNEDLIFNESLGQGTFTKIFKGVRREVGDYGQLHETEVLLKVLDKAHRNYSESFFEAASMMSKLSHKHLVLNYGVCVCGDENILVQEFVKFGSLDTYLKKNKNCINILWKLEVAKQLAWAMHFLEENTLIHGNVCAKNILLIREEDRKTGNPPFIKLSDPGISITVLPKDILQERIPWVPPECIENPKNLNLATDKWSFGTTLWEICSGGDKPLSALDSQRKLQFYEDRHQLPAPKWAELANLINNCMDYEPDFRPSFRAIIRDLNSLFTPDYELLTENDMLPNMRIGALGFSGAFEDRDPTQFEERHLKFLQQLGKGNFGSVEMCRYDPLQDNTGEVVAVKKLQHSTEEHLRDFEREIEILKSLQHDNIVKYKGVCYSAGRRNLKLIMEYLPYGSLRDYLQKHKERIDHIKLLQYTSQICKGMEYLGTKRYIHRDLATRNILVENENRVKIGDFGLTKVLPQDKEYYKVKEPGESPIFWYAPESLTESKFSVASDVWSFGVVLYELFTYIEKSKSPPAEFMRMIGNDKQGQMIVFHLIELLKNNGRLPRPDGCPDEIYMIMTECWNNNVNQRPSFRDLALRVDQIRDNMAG
Chain of Tyrosine-protein kinase JAK2 (Homo sapiens), O60674 [V617F] (O60674 whole entry V617F): as the sequence (O60674 whole entry) above, with V617F counted along it
Chain of Histone deacetylase 1 (Q13547 whole entry, the tested form may be a part): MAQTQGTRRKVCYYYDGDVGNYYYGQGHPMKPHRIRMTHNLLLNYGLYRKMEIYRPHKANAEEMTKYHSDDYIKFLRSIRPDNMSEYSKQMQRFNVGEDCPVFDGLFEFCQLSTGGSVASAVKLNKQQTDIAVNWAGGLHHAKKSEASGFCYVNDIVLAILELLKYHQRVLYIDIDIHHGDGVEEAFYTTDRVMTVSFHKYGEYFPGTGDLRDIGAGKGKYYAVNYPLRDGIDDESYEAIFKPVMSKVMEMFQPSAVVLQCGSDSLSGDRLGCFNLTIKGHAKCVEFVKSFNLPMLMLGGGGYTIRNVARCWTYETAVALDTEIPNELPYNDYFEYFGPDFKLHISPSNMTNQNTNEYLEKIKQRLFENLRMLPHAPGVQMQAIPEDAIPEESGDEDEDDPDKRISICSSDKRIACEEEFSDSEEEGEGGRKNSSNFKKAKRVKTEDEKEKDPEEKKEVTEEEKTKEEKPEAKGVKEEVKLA

`O=C(CCCCCCCOc1ccc2cc1COC/C=C/COCc1cccc(c1)-c1ccnc(n1)N2)NO`: the IC50 in [1] is 2.34 µM; in [2] it was 0.0158 µM; in [3] it was 0.005 µM; in data set [4] it was 6.44 µM; in data set [5] it was 6.23 µM; in data set [6] it was 10.1 µM. The IC50 was 9.48 µM in data set [7]; more than 4 µM in data set [8]; more than 2 µM in data set [9]; 2.48 µM in [10]; 5.26 µM in data set [11]. In addition, the selectivity ratio in data set [12] came out at 1.8. For the same molecule, the half-life at 3 µM in [13] lay within 21 to 23.4 min. The CLint scaled at 3 µM in [14] was 200 to 225 mL/min/kg.

`C1=N/C2=N/c3ccc(OCCN4CCCC4)c(c3)COC/C=C/COCc3cccc(c3)C(=C1)N2` [PACRITINIB]: the IC50 turned out to be 2.43 µM in data set [4]; 0.88 µM in [5]; 2.41 µM in [6]; 0.29 µM in data set [7]; 1.69 µM in data set [15]; 0.77 µM in data set [16]. For the same molecule, the IC50 amounted to 0.85 µM in data set [17]; 1.78 µM in [8]; 1.17 µM in data set [9]; 1.09 µM in data set [10]; 1.73 µM in data set [18]; 0.839 µM in data set [19]. The IC50 turned out to be 0.75 µM in data set [20]; 1.21 µM in [21]; 1.48 µM in data set [22]; 0.079 µM in [23]; 1.6 µM in data set [24]; 1.24 µM in [25]. The molecule also returned a half-inhibitory concentration (IC50) in data set [11] of 3.68 µM. Further, the inhibition result in [26] and in data set [27] was “Active” throughout. Besides, in [28], the outcome was Active.

For `O=C(O)CCCCCC(=O)Nc1ccc(NCCOc2ccc3cc2COC/C=C/COCc2cccc(c2)-c2ccnc(n2)N3)cc1`, the inhibition in data set [29] is 20 to 24%.

As to `COc1cccc2c1C(=O)c1c(O)c3c(c(O)c1C2=O)C[C@@](O)(C(=O)CO)C[C@@H]3O[C@H]1C[C@H](N)[C@H](O)[C@H](C)O1` [DOXORUBICIN], the Activity came to 0.8% in data set [30], 38.8% in data set [31], 59.9% in [32] and 0.4% in data set [33].
